PPC-1+TRAIL kill – kills PPC-1 cancer cells in the presence of TRAIL; PPC-1 cells + TRAIL, ATPLite viability luminescence; cell killing (% activity), % at 4 µM or 5 µM; 220,000 compounds, 0.41% hits; AID 1443;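 active = cell killing above 50% in the first pass at 4 µM, then a duplicate retest at 5 µM averaging 50% or more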;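 also: plate controls were cells with TRAIL plus DMSO for no effect and medium-only wells lacking cells for full effect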
TRAIL sens C8 – caspase-8 TRAIL sensitization. NB7+C8 cells + TRAIL, ATPlite viability luminescence. inhibition (viability loss, TRAIL sensitization), % at 10 µM. 360,000 compounds, 1% hits;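 active = compounds causing at least 50% loss of cell viability in the single-dose screen, relative to plate controls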
FLuc inhib CS – counter-screen for luciferase assay inhibitors: firefly luciferase inhibition; P08659; ATPLite firefly luciferase biochemical luminescence, 10 min; inhibition, % at 10 µM; 200,000 compounds, 1.5% hits; AID 1006;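 active = inhibition above about 50% when tested at 10 µM, limit read from the data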
Target sequence (P08659 whole entry, looked up): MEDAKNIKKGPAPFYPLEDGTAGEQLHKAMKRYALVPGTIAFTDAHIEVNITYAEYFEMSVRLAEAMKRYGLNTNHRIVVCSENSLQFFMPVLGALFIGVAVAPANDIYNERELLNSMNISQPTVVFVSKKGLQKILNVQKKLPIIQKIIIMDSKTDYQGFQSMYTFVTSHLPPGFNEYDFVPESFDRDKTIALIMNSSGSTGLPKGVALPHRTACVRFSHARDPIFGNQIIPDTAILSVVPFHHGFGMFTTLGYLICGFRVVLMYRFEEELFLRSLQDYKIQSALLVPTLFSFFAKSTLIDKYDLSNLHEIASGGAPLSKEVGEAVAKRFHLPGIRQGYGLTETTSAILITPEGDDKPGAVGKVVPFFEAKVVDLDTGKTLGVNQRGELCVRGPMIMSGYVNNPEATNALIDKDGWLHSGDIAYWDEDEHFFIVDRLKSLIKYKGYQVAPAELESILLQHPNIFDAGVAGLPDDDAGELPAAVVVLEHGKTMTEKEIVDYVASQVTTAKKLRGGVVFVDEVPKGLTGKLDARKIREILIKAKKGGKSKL
FLuc stim CS – affects firefly luciferase, flagging false hits in luciferase stimulation screens. P08659. ATPlite luciferase biochemical, luminescence, 10 min; 0 = ATP-free wells, 1 = DMSO control. activation factor at 10 µM. 200,000 tested, under 10 active. AID 1027;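 active = luciferase activation factor, scaled between plate controls, of at least 2 with compound at 10 µM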
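System: cell-free luciferase reagent; medium: PBS as buffer for the ATP substrate; doses: test compounds dosed from 2 mM stocks in 100% DMSO; incubation: 10 min, room temperature; measured by: luminescence from luciferase reaction; read-out: luciferase activation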
Numbers without * were called inactive; x = no result given; ! = repeats disagree. Shown are actives, neighbours in structure and some others; about 1.5% of the full set was active somewhere.

SMILES	PPC-1+TRAIL kill	TRAIL sens C8	FLuc inhib CS	FLuc stim CS
C#CCOCCOCCOCCNc1nc(N2CCN(C(=O)CCCCCCCCCCNC(=O)Cn3cc(C[C@@H](C)O)nn3)CC2)nc(N2CCN(C(=O)CCCCCCCCCCNC(=O)[C@H](CCCCN)n3cc(C[C@@H](C)CC)nn3)CC2)n1	x	86*	x	x
O=C(COc1ccccc1)NNC(=O)c1ccc(Cl)cc1	x	-7	x	x
c1ccc2nc(-c3nc4ccccc4o3)ccc2c1	23	76*	88*	0.1
N/C(=N\OC(=O)CCC1CCCC1)c1ccccc1	-2	-6	88*	0.1
O=C1c2ccccc2C(=O)c2c1oc(C(F)(F)F)c2C(=O)c1ccccc1	20	96*	3	1
O=C(CCS(=O)(=O)c1ccc(Br)cc1)Nc1ccccc1Cl	x	-5	x	x
O=C(COC(=O)c1cccnc1Cl)c1ccccc1	26	-24	59*	0.4
COc1ccc(N/C=C2\CCOC2=O)cc1	-9	-1	-6	1.1
O=C(/C=C/c1ccc2c(c1)OCCCO2)c1ccccc1O	16	39	77*	0.2
O=C1C2C3C=CC(CC3)C2C(=O)N1/N=C/c1ccc(O)c(O)c1 (centres undefined)	0	13	42	0.6
CC(=O)N/N=c1\sc2ccccc2n1C	23	0	-8	1.1
CN(C)c1ccc(/C=C2/SC(=O)N(CCN=C3NS(=O)(=O)c4ccccc43)C2=O)cc1	26	-3	4	1
N#Cc1ccccc1NC(=O)COC(=O)/C=C/c1cn(-c2ccccc2)nc1-c1ccc(Cl)cc1	16	61*	-4	1
O=C(c1ccccc1)c1nnc(-c2ccccc2F)o1	3	-6	78*	0.2
Cc1ccc[n+](CC(=O)Nc2cc(C(F)(F)F)ccc2Cl)c1	8	-13	-9	1.1
C=CCOc1ccc2c(OC)c3ccoc3nc2c1OC	34	46	54*	0.5
O=S(=O)(Nc1cc(Cl)ccc1-n1cncn1)c1ccccc1Cl	x	12	x	x
O=C(CSc1nnnn1-c1ccc(Cl)c(C(=O)O)c1)NC(c1ccccc1)c1ccccc1	-3	15	x	x
Cc1nn(CC(=O)NCCCN2CCC(Cc3ccccc3)CC2)c(=O)c2cc(-c3ccccc3)nn12	x	23	x	x
CCOC(=O)CNC(=O)CSc1nc(-c2ccc(OC)cc2)ns1	21	54*	32	0.7
O=C(N/N=C/C(Cl)=C/c1ccccc1)c1ccco1	5	31	64*	0.4
O=C(O)c1ccccc1NN=C1CCCCC1	16	2	-6	1.1
Brc1ccc(-c2nnc3sc(CN4CCC5(CC4)OCCO5)cn23)cc1	7	66*	-4	1
CC1(C)CC(=O)C=C(c2ccc(-c3ccc4[nH]ccc4c3)cc2)C1=O	x	70*	x	x
CCOC(=O)c1ccc(OCC(=O)c2ccc(O)cc2O)cc1	32	43	59*	0.4
SMILES	PPC-1+TRAIL kill	TRAIL sens C8	FLuc inhib CS	FLuc stim CS
CC(C)C[C@H](NC(=O)c1nc[nH]c1C(=O)N[C@@H](CC(C)C)C(=O)OCc1ccccc1)C(=O)OCc1ccccc1	x	52*	x	x
Cc1[nH]n(C(N)=S)c(=O)c1N=Nc1cc(-c2ccc(Br)cc2)[nH]n1	8	23	56*	0.4
Cc1ccn2cc(-c3cccc(NS(C)(=O)=O)c3)nc2c1	32	27	58*	0.4
Cc1ccc(Nc2nc(N)nc(CN3CCN(c4ccccc4)CC3)n2)cc1Cl	15	7	-7	1.1
Cc1ccc(C(=O)c2c(C)oc3c2C(=O)C(=O)c2ccccc2-3)cc1	17	97*	2	1
COc1ccc(-c2cc(C(=O)Nc3cccc(O)c3)no2)cc1	x	73*	x	x
O=C(c1ccc(Cl)cc1)N1CCCCC(Sc2nnc(-c3ccc4c(c3)OCO4)o2)C1=O (centres undefined)	48	69*	29	0.7
CCc1ccc(C(=O)COC(=O)[C@@H](NC(N)=O)[C@@H](C)CC)cc1	17	40	89*	0.1
N/C(=N/O)c1nc(N2CCCC2)nc(N(c2ccccc2)c2ccccc2)n1	27	59*	-11	1.1
NS(=O)(=O)c1ccc(CNC(=O)c2cc(S(=O)(=O)N3CCOCC3)c(Cl)cc2Cl)cc1	x	-17	x	x
COc1ccc(C)cc1NC(=O)CN1C(=O)c2cccc3cccc1c23	25	9	-2	1
Oc1c(Br)cc(Br)cc1C=Nc1ccc2c(c1)OCCO2	26	-12	20	0.8
c1ccc2oc(-c3csc(NCC4CCCO4)n3)cc2c1 (centres undefined)	25	22	48	0.5
Cc1cccc(NC(=S)N(Cc2ccc(Cl)cc2)Cc2ccc(C(=O)O)cc2)c1	15	-12	-9	1.1
CCCc1sc(N/N=C/c2ccccn2)nc1-c1ccc(F)cc1	-4	5	-4	1
N/C(=N\OC(=O)c1ccc(Br)o1)c1ccccn1	8	24	78*	0.2
CN(C)c1ccc(N=Nc2ccc3ncccc3c2)cc1	x	71*	x	x
N#C/C(=C/c1ccc(-c2cc(C(=O)O)cc(C(=O)O)c2)o1)c1nc2ccccc2s1	0	x	32	0.7
C=CCSc1nc2ccccc2c(=O)n1C1CCOC(C)(C)C1 (centres undefined)	13	-7	x	x
Cc1ccc(-c2nnc(NC(=O)c3ccco3)o2)c(C)c1	x	55*	x	x
Cc1ccc(NC(=O)CN2C(=O)NC(C)(c3ccc(Cl)cc3)C2=O)cc1S(=O)(=O)N1CCOCC1 (centres undefined)	-24	-5	-4	1
Nc1nnnn1CC(=O)N/N=C/c1cc([N+](=O)[O-])ccc1O	19	-2	-3	1
Cc1cc(C(=O)Nc2ccccn2)cs1	29	15	57*	0.4
Cc1ccc(N2CS(=O)(=O)/C(=C/N(C)C)C2=O)cc1	47	25	57*	0.4
O=C(NC1=NCCS1)C1COc2ccccc2O1 (centres undefined)	29	43	76*	0.2
SMILES	PPC-1+TRAIL kill	TRAIL sens C8	FLuc inhib CS	FLuc stim CS
O=C(Cn1cnc2c(NCc3ccccc3)ncnc21)NCc1ccc2c(c1)OCO2	x	14	x	x
COc1ccc(CNC(=O)Cc2ccc(NC(=O)C3=C(C)OCCS3)cc2)cc1	x	71*	x	x
N/C(=N\OC(=O)c1cccc(Br)c1)c1ccc(Br)cc1	1	59*	-1	1
CCN1CCN(CCNC(=O)c2ccc3c(c2)N(Cc2ccc(F)cc2)C(=O)/C(=C/c2ccccc2)S3)CC1	27	57*	-5	1.1
O=C(Nc1ccc2c(c1)OCO2)Nc1ccccn1	33	29	50*	0.5
N/C(=N\OC(=O)c1ccc2c(c1)OCO2)c1ccc([N+](=O)[O-])cc1	20	15	15	0.9
O=C(Nc1ccccc1)Nc1ncc([N+](=O)[O-])s1	24	55*	27	0.7
CC(C)C1(C(C)C)OC(=O)c2ccccc21	-2	-9	-6	1.1
O=[N+]([O-])c1cc(-c2csc(NCCc3nc4cc(Cl)c(N5CCCCC5)cc4n3CCCO)n2)ccc1Cl	x	3	x	x
Cc1ccc(NC(=O)Nc2ccc3c(c2)nc(C)n3C)cc1C	15	x	40	0.6
Cc1cc(NC(=O)CSc2n[nH]c(-c3ccccc3Br)n2)no1	x	-1	x	x
COc1ccc2cc(CNCCOCCOCCNCc3ccc4cc(OC)ccc4c3)ccc2c1	x	88*	x	x
O=C1C=C(Nc2cccnc2)c2ccccc2C1=O	x	70*	x	x
